Holding throughout (format): functional
Test [1] deals with Clostridioides difficile. The experiment in a line: Antibacterial activity against Clostridium difficile ATCC 9689 in presence of 33 mg/L of calcium ion by CLSI agar dilution method. In general terms: In agar dilution the substance is mixed into plates at graded concentrations.
In test [2] the test system is Clostridioides difficile. The test is described as follows: Ratio of MIC for Clostridium difficile ATCC 700057 at pH 6 to MIC for Clostridium difficile ATCC 700057 at pH 8.1 by broth microdilution method. A digest of the protocol:
(§1)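 Broth microdilution in brucella broth buffered at 10 or 100 mM with NaH2PO4·H2O (pH 7.0), MOPS (pH 8.0) or TAPS (pH 9.0), pH set in ambient air. Final anaerobic pH ranges were 6–7.6 (10 mM) and 6–8.1 (100 mM). Plates were equilibrated anaerobically for at least 3 h before inoculation. Data were pooled from three experiments, and ratios were taken between MICs at the two pH values.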

For test [3], the system named is Clostridioides difficile. The experiment in a line: Antibacterial activity against Clostridium difficile ATCC 700057 in presence of 33 mg/L of calcium ion by CLSI agar dilution method.
Test [4] has as its system Clostridioides difficile. The test is described as follows: Antibacterial activity against Clostridium difficile ATCC 700057 in presence of 21 mg/L of magnesium ion by CLSI agar dilution method.
For test [5], the system named is Clostridioides difficile. The experiment in a line: Ratio of MIC for Clostridium difficile ATCC 9689 at pH 6 to MIC for Clostridium difficile ATCC 9689 at pH 7.5 by broth microdilution method. Put shortly: as §1
A general note: Dilution methods test growth across graded concentrations, often in twofold steps.

The test system of test [6] is Clostridioides difficile. The experiment in a line: Antibacterial activity against Clostridium difficile ATCC 9689 in presence of 21 mg/L of magnesium ion by CLSI agar dilution method.
Test [7] deals with Clostridioides difficile. The experiment in a line: Ratio of MIC for Clostridium difficile ATCC 9689 at pH 6 to MIC for Clostridium difficile ATCC 9689 at pH 8.1 by broth microdilution method. Put shortly:
as §1

For test [8], the system named is Clostridioides difficile. The experiment in a line: Ratio of MIC for Clostridium difficile ATCC 700057 at pH 6 to MIC for Clostridium difficile ATCC 700057 at pH 7.5 by broth microdilution method. A digest of the protocol:
as §1

The subject of test [9] is Clostridioides difficile. The experiment in a line: Antibacterial activity against Clostridium difficile ATCC 9689 in presence of 30 mg/L of magnesium ion by CLSI agar dilution method.
Test [10] concerns Clostridioides difficile. The test is described as follows: Antibacterial activity against Clostridium difficile ATCC 9689 in presence of 75 mg/L of calcium ion by CLSI agar dilution method.
For test [11], the system named is Clostridioides difficile. The test is described as follows: Ratio of MIC for Clostridium difficile ATCC 9689 at pH 6.2 to MIC for Clostridium difficile ATCC 9689 at pH 7.9 by CLSI agar dilution method. A digest of the protocol: (§2)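 Agar dilution MICs were measured over anaerobic pH 6.2–8.0. Media were buffered with 100 mM NaH2PO4 (pH 7) or TAPS (pH 8) and set in ambient air above the target pH. After 3 h equilibration in the chamber (5% CO2), anaerobic pH was checked with a flat-bottomed probe. The pH 8.0 run was repeated, and ratios were taken between MICs at the two pH values.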

The subject of test [12] is Clostridioides difficile. The experiment in a line: Antibacterial activity against Clostridium difficile ATCC 700057 in presence of 57 mg/L of magnesium ion by CLSI agar dilution method.
For test [13], the system named is Clostridioides difficile. The test is described as follows: Antibacterial activity against Clostridium difficile ATCC 700057 in presence of 30 mg/L of magnesium ion by CLSI agar dilution method.
The subject of test [14] is Clostridioides difficile. The test is described as follows: Antibacterial activity against Clostridium difficile ATCC 9689 in presence of 45 mg/L of calcium ion by CLSI agar dilution method.
Test [15] relates to Clostridioides difficile. The test is described as follows: Antibacterial activity against Clostridium difficile ATCC 700057 in presence of 75 mg/L of calcium ion by CLSI agar dilution method.
Test [16] deals with Clostridioides difficile. The experiment in a line: Antibacterial activity against Clostridium difficile ATCC 700057 by CLSI agar dilution method using 10^5 to 10^8 CFU/ml inoculum. Put shortly: (§3)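 CLSI agar dilution in a glove box (10% H2, 5% CO2, 85% N2). A ~10^8 CFU/ml suspension was serially diluted 10-fold to 10^5–10^8 CFU/ml and 2 μl was spotted (10^2–10^5 CFU/spot). Runs were done at least in duplicate; the mode was reported, or the higher value when replicates split evenly.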

Test [17] concerns Clostridioides difficile. The experiment in a line: Ratio of MIC for Clostridium difficile ATCC 700057 at pH 6.2 to MIC for Clostridium difficile ATCC 700057 at pH 7.9 by CLSI agar dilution method. Put shortly:
as §2

The test system of test [18] is Clostridioides difficile. The experiment in a line: Antibacterial activity against Clostridium difficile ATCC 9689 by CLSI agar dilution method using 10^5 to 10^8 CFU/ml inoculum. A digest of the protocol: as §3
Test [19] has as its system Clostridioides difficile. The test is described as follows: Antibacterial activity against Clostridium difficile ATCC 9689 in presence of 57 mg/L of magnesium ion by CLSI agar dilution method.
Test [20] deals with Clostridioides difficile. The test is described as follows: Ratio of MIC for Clostridium difficile ATCC 700057 at pH 7 to MIC for Clostridium difficile ATCC 700057 at pH 7.9 by CLSI agar dilution method. Put shortly:
as §2

In test [21] the test system is Clostridioides difficile. The experiment in a line: Ratio of MIC for Clostridium difficile ATCC 9689 at pH 7 to MIC for Clostridium difficile ATCC 9689 at pH 7.9 by CLSI agar dilution method. Put shortly:
as §2

Test [22] relates to Clostridioides difficile. The test is described as follows: Antibacterial activity against Clostridium difficile ATCC 700057 in presence of 45 mg/L of calcium ion by CLSI agar dilution method.

Molecules are shown by their SMILES. In brackets after ≈: the same amount, converted by molar mass.

As usually defined, the MIC is the lowest concentration that inhibits growth of the organism.

`CN[C@H](CC(C)C)C(=O)N[C@H]1C(=O)N[C@@H](CC(N)=O)C(=O)N[C@H]2C(=O)N[C@H]3C(=O)N[C@H](C(=O)N[C@H](C(=O)O)c4cc(O)cc(O)c4-c4cc3ccc4O)[C@H](O)c3ccc(c(Cl)c3)Oc3cc2cc(c3O[C@@H]2O[C@H](CO)[C@@H](O)[C@H](O)[C@H]2O[C@H]2C[C@](C)(N)[C@H](O)[C@H](C)O2)Oc2ccc(cc2Cl)[C@H]1O` [VANCOMYCIN]: the MIC in test [1], in [3], in test [4] and in test [6] was 1 µg/mL each time. Moreover, the Ratio was found to be 16 in test [2], 8 in test [5], 16 in test [7] and 8 in test [8].
On to `CCc1c(Cl)c(O)c(Cl)c(O)c1C(=O)O[C@H]1[C@H](O)[C@H](OC)[C@H](OC/C2=C\C=C\C[C@H](O)/C(C)=C/[C@H](CC)[C@@H](O[C@@H]3OC(C)(C)[C@@H](OC(=O)C(C)C)[C@H](O)[C@@H]3O)/C(C)=C/C(C)=C/C[C@@H]([C@@H](C)O)OC2=O)O[C@@H]1C` [FIDAXOMICIN], for which the MIC in test [9] is 0.063 µg/mL; in test [10] it was 0.063 µg/mL; in test [12], 0.125 µg/mL; in test [13], 0.125 µg/mL; in [1], 0.063 µg/mL; in [14], 0.063 µg/mL. For the same compound, the minimal inhibitory concentration (MIC) is 0.125 µg/mL in test [3]; 0.125 µg/mL in test [4]; 0.125 µg/mL in test [15]; 0.063 µg/mL in [6]; 0.125 µg/mL (≈ 0.118 µM) in test [16]; 0.063 µg/mL (≈ 0.0595 µM) in test [18]. Moreover, the MIC in [19] stood at 0.063 µg/mL; in [22] it was 0.125 µg/mL. Further, the Ratio in [11] worked out at 8; in [2], 16; in test [5] it was 8; in test [17] it was 8; in test [7], 16; in test [20], 8. The Ratio in [8] and in [21] was 8 each time.

Source of the values: ChEMBL document CHEMBL1255471, “Effects of inoculum, pH, and cations on the in vitro activity of fidaxomicin (OPT-80, PAR-101) against Clostridium difficile” (2010).
